# Assay results of several laboratories.
# Compare with care: the assays were run in different laboratories.
# Target: Phosphatidylinositol 4,5-bisphosphate 3-kinase catalytic subunit gamma isoform (PIK3CG, Homo sapiens, UniProt P48736)
Compound,assay,setting,quantity,result
Nc1ncc(-c2nc(N3CCOCC3)nc(N3CCOCC3)n2)c(C(F)F)n1,"binding, competition with immobilised ligand",10 µM,remaining binding,0%
Cc1nn(C)cc1-c1nc2c(N3CCN(Cc4ccc(Cl)cc4)CC3)c(Cl)cnc2[nH]1,"binding, competition with immobilised ligand",1 µM,remaining binding,100%
C#Cc1n[nH]c2c(-c3cn([C@@H](C)c4ccccc4)c(=O)[nH]c3=O)cc(F)cc12,"enzyme activity, inhibitor",0.1 µM,inhibition,7.4%
Cn1cncc1[C@](O)(COc1ccc(C#N)cc1-c1ccc(OC(F)(F)F)cc1)c1ccc(C#N)cc1,"cell-free assay, competition with immobilised ligand",1 µM,remaining binding,100%
COc1ncccc1-c1cnn2ccc(N3CCN(C(=O)OC(C)C)CC3)nc12,"binding, competition with immobilised ligand",1 µM,remaining binding,100%
Cn1cc(-c2cccc(N3CCc4c(sc5c4CC(C)(C)C5)C3=O)c2CO)cc(Nc2ccncn2)c1=O,"enzyme activity, inhibitor",1 µM,inhibition,-1%
C#Cc1n[nH]c2c(-c3cn([C@@H](C)c4ccccn4)c(=O)[nH]c3=O)cc(F)cc12,"enzyme activity, inhibitor",0.1 µM,inhibition,1.9%
Cn1cc(-c2cc(F)cc(N3CCn4c(cc5c4CCCC5)C3=O)c2CO)cc(Nc2ccc(N3CCN(C4COC4)CC3)cn2)c1=O,"enzyme activity, inhibitor",0.1 µM,inhibition,5%
N#CC1(c2ccccn2)CCN(Cc2cc(C(=O)O)c(=O)n3ccccc23)CC1,"cell-free assay, competition with immobilised ligand",1 µM,remaining binding,91%
